Published values pooled from the literature.
Lines come from different studies, so protocols differ.
CHEK1: Serine/threonine-protein kinase Chk1 (CHEK1, Homo sapiens, UniProt O14757)
PRMT1: Protein arginine N-methyltransferase 1 (PRMT1, Homo sapiens, UniProt Q99873)
DDR2: Discoidin domain-containing receptor 2 (DDR2, Homo sapiens, UniProt Q16832)
SLC6A3: Sodium-dependent dopamine transporter (SLC6A3, Homo sapiens, UniProt Q01959)
PDE10A: cAMP and cAMP-inhibited cGMP 3',5'-cyclic phosphodiesterase 10A (PDE10A, Homo sapiens, UniProt Q9Y233)

| SMILES | target | test | system | conditions | IC50 [µM] |
| --- | --- | --- | --- | --- | --- |
| O=c1cc(-c2ccc(-c3[nH]nc4c3Cc3cc(O)ccc3-4)cc2)cc[nH]1 | CHEK1 | enzyme activity, inhibitor | – | – | 1.25 |
| C/C(=N\O)c1ccc(-c2cccc(O)c2)c(Cl)c1O | Solute carrier family 2, facilitated glucose transporter member 1 (SLC2A1, Homo sapiens, UniProt P11166) | transporter uptake, inhibitor, radiometric | – | – | 15.7 |
| OC[C@H]1O[C@@H](n2cnc3c(NCCCc4ccccc4)ncnc32)[C@H](O)[C@@H]1O | PRMT1 | enzyme activity, inhibitor, fluorescence | – | – | > 100 |
| S=C(SSC(=S)N1CCOCC1)N1CCOCC1 | Tyrosine-protein phosphatase non-receptor type 22 (PTPN22, Homo sapiens, UniProt Q9Y2R2) | enzyme activity, inhibitor, fluorescence | – | pH 6.5 | 23 |
| Cc1cnc(-c2ccc(-c3ccc(NC(=O)Nc4c(F)cc(F)cc4F)cc3F)c3c2C(=O)NC3)[nH]1 | DDR2 | enzyme activity, inhibitor | – | – | 0.001 |
| OC1CCC(NCc2ccc3c(c2)Cc2c-3n[nH]c2-c2ccc[nH]2)CC1 (stereo not drawn) | CHEK1 | enzyme activity, inhibitor | – | – | 1.66 |
| COc1cc(O)c(C(CC(=O)Nc2ccc(C)cc2)c2ccc3c(c2)OCO3)c(OC)c1 (stereo not drawn) | Nuclear receptor ROR-gamma (Mus musculus, UniProt P51450) | reporter gene | – | – | > 50 |
| O=C(O)C1=CCCN(CCON=C(c2ccccc2)c2ccccc2)C1 | Sodium- and chloride-dependent GABA transporter 1 (Slc6a1, Rattus norvegicus, UniProt P23978) | ligand displacement, radioligand | – | – | 0.21 |
| Cc1cc(Nc2cc(CN3CCOCC3)c3nc(C)c(Cc4ccc(Cl)cc4F)n3n2)n[nH]1 | Fibroblast growth factor receptor 2 (FGFR2, Homo sapiens, UniProt P21802) | enzyme activity, inhibitor, TR-FRET | – | – | 0.032 |
| O=C(O)c1cnn2c(-c3cccc(C(F)(F)F)c3)ccnc12 | Toll-like receptor 8 (TLR8, Homo sapiens, UniProt Q9NR97) | reporter gene | – | – | > 20 |
| C=C1CC[C@@H]([C@H](C)CC(=O)/C=C(\C)C(=O)O)[C@@]12CCC1=C2CC[C@H]2C(C)(C)C(=O)CC[C@]12C | ATP-citrate synthase (ACLY, Homo sapiens, UniProt P53396) | enzyme activity, inhibitor | – | – | > 20 |
| Cc1ccc(C(=O)Nc2ccc(Oc3cc4cnn(C)c4cc3-c3cn[nH]c3)c(F)c2)c(=O)n1-c1ccc(F)cc1 | DDR2 | enzyme activity, inhibitor, radiometric | – | – | 0.041 |
| Clc1ccc(C(c2ccccc2)c2nnnn2CCCCN2CCC(CCc3ccccc3)CC2)cc1 (stereo not drawn) | SLC6A3 | transporter uptake, inhibitor | – | – | 0.443 |
| CSc1ccc(/C=C2/C(C)=C(CC(=O)O)c3cc(F)ccc32)cc1 | PDE10A | enzyme activity, inhibitor | – | – | > 100 |
| Oc1ccc(-c2ccc(-c3[nH]nc4c3Cc3cc(O)ccc3-4)cc2)cc1 | CHEK1 | enzyme activity, inhibitor | – | – | 0.0059 |
| CN(CCOc1ccc(CC2SC(=O)NC2=O)cc1)c1ccccn1 (stereo not drawn) | Pantothenate kinase 3 (PANK3, Homo sapiens, UniProt Q9H999) | enzyme activity, inhibitor, ATP luminescence | – | – | 1.7 |
| Fc1ccc(C(c2ccc(F)cc2)c2nnnn2CCCCN2CCC(c3ccccc3)CC2)cc1 | SLC6A3 | transporter uptake, inhibitor | – | – | 0.0557 |

| SMILES | target | test | system | conditions | IC50 [µM] |
| --- | --- | --- | --- | --- | --- |
| CCn1ncc2c1-c1cnc(N)c(c1)O[C@H](C)c1cc(F)ccc1-c1nn(C)nc1C2 | Leukocyte tyrosine kinase receptor (LTK, Homo sapiens, UniProt P29376) | enzyme activity, inhibitor, radiometric | – | – | 0.0058 |
| COc1ccc2c(c1)C(CC(=O)Nc1cccnc1)=C(C)/C2=C/c1cc(OC)c(OC)c(OC)c1 | PDE10A | enzyme activity, inhibitor, FP | – | – | 0.3 |
| O=C(N[C@@H]1CC[C@@H](c2cccc(F)c2F)CN(CC(F)(F)F)C1=O)N1CCC(n2c(=O)[nH]c3ncccc32)CC1 | ATP-binding cassette sub-family C member 4 (ABCC4, Homo sapiens, UniProt O15439) | transporter uptake, inhibitor | HEK293 | cell membranes | 42.4 |
| COc1ccc(CNc2c(CO)cnc3c(C4CC4)cc(C#N)cc23)cn1 | PDE10A | enzyme activity, inhibitor | – | – | > 10 |
| COc1cc2c(cc1OCc1ccncc1)Nc1cc(-c3ccc([N+](=O)[O-])c(OC)c3)ccc1C(=O)N2 | CHEK1 | enzyme activity, inhibitor | – | – | 0.00517 |
| c1ccc(CCC2CCN(CCCCn3nnnc3C(c3ccccc3)c3ccccc3)CC2)cc1 | SLC6A3 | transporter uptake, inhibitor | – | – | 0.383 |
| CCOc1ccc2c(-c3cc(C)nc(Nc4cc(OC)cc(C(F)(F)F)c4)n3)cnn2n1 | Dual specificity protein kinase CLK4 (CLK4, Homo sapiens, UniProt Q9HAZ1) | enzyme activity, inhibitor | – | – | > 10 |
| CC(C)n1nnc(-c2cc(O)cc(Nc3ncnn4ccc(CN5CCC(N)CC5)c34)c2)n1 | AP2-associated protein kinase 1 (AAK1, Homo sapiens, UniProt Q2M2I8) | enzyme activity, inhibitor | – | – | 0.0002 |
| COC(=O)C1CCCN1C(=O)c1ccc2c(c1)NC(=O)c1ccc(-c3ccc(O)c(OC)c3)cc1N2 (stereo not drawn) | CHEK1 | enzyme activity, inhibitor | – | – | 0.128 |
| Fc1ccc(C(c2ccc(F)cc2)c2nnnn2CCCCN2CCC(Cc3ccccc3)CC2)cc1 | SLC6A3 | transporter uptake, inhibitor | – | – | 0.0579 |
| COc1cc(-c2ccc3c(c2)Nc2ccc(CC(=O)NC(CO)c4ccccc4)cc2NC3=O)ccc1[N+](=O)[O-] (stereo not drawn) | CHEK1 | enzyme activity, inhibitor | – | – | 0.0269 |
| O=S(=O)(O)OC[C@H]1O[C@@](COS(=O)(=O)O)(O[C@H]2O[C@H](COS(=O)(=O)O)[C@@H](OS(=O)(=O)O)[C@H](OS(=O)(=O)O)[C@H]2OS(=O)(=O)O)[C@@H](OS(=O)(=O)O)[C@@H]1OS(=O)(=O)O | Coagulation factor XI (F11, Homo sapiens, UniProt P03951) | enzyme activity, inhibitor, absorbance | – | pH 7.4 | > 4000 |
| COC(=O)Cc1ccc2c(c1)NC(=O)c1ccc(-c3cn(C)cn3)cc1N2 | CHEK1 | enzyme activity, inhibitor | – | – | 7.81 |
| C#CCNC(=N)NCCCSC[C@H]1O[C@@H](n2cnc3c(NCCCc4ccccc4)ncnc32)[C@H](O)[C@@H]1O | PRMT1 | enzyme activity, inhibitor, fluorescence | – | – | 2.09 |
| COc1cc(-c2ccc3c(c2)Nc2ccc(OCCN4CCOCC4)cc2NC3=O)ccc1[N+](=O)[O-] | CHEK1 | enzyme activity, inhibitor | – | – | 0.0245 |
| Clc1ccc(C(c2ccc(Cl)cc2)c2nnnn2CCCCN2CCC(Cc3ccccc3)CC2)cc1 | SLC6A3 | transporter uptake, inhibitor | – | – | 0.172 |
